Laboratory results from ChEMBL document CHEMBL5724801, “EUbOPEN Chemogenomics Library - Multiplex” (2024).
Values joined by “and” are separate entries in the source; they are usually repeats but may differ in a detail not shown here. Identical values can stand only once.

System: U2OS
Experiment: Multiplex assay against U2OS
Assay type: toxicity, cell-based
Details: human
Method in brief: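 Values for tubulin, mitochondrial-mass and membrane-permeability phenotypes are per cents of cells with healthy nuclei. These cells were identified by CellPathfinder machine-learning gating of live cells that had been stained at seeding with Hoechst33342, BioTracker Green Microtubule Cytoskeleton Dye, MitoTracker Red and Annexin V Alexa Fluor 680 and imaged on a CQ1 microscope at 37°C and 5% CO2 after compound addition. The gating first set Hoechst high-intensity objects apart from normal cells, then split normal cells into healthy, pyknosed or fragmented nuclei, and pyknosed cells into mitotic or apoptotic.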

[1] = 12 h, 1 µM, compound concentration 1 uM
[2] = 12 h, 10 µM, compound concentration 10 uM
[3] = 24 h, 1 µM, compound concentration 1 uM
[4] = 24 h, 10 µM, compound concentration 10 uM
[5] = 48 h, 1 µM, compound concentration 1 uM
[6] = 48 h, 10 µM, compound concentration 10 uM

## COCCn1c(C)c(C)s/c1=N\C(=O)C1C(C)(C)C1(C)C
[1]
  Population Apoptotic (%): 88% and 71%
  Population Fragmented Nuclei (%): 24% and 20%
  Population Healthy Nuclei (%): 69% and 74%
  Population Hoechst High Intensity Objects (%): 0%
  Population Membrane Permeable-Phenotype (%): 8% and 11%
  Population Mitochondria Different-Phenotype (%): 1% and 3%
  Population Mitotic Cells (%): 11% and 28%
  Population Normal (%): 99% and 100%
  Population Pyknosed Nuclei (%): 6% and 5%
  Population Tubulin-Different-Phenotype (%): 3% and 5%
  Total Cell Count: 271 and 135
[2]
  Population Apoptotic (%): 73% and 80%
  Population Fragmented Nuclei (%): 33% and 20%
  Population Healthy Nuclei (%): 52% and 68%
  Population Hoechst High Intensity Objects (%): 2% and 0%
  Population Membrane Permeable-Phenotype (%): 10% and 9%
  Population Mitochondria Different-Phenotype (%): 4% and 3%
  Population Mitotic Cells (%): 26% and 20%
  Population Normal (%): 97% and 100%
  Population Pyknosed Nuclei (%): 13% and 11%
  Population Tubulin-Different-Phenotype (%): 5% and 4%
  Total Cell Count: 220 and 135
[3]
  Population Apoptotic (%): 89% and 83%
  Population Fragmented Nuclei (%): 18%
  Population Healthy Nuclei (%): 75% and 77%
  Population Hoechst High Intensity Objects (%): 0%
  Population Membrane Permeable-Phenotype (%): 5% and 9%
  Population Mitochondria Different-Phenotype (%): 3%
  Population Mitotic Cells (%): 10% and 16%
  Population Normal (%): 99%
  Population Pyknosed Nuclei (%): 6% and 3%
  Population Tubulin-Different-Phenotype (%): 2% and 4%
  Total Cell Count: 314 and 157
[4]
  Population Apoptotic (%): 80% and 88%
  Population Fragmented Nuclei (%): 28% and 21%
  Population Healthy Nuclei (%): 58% and 66%
  Population Hoechst High Intensity Objects (%): 1%
  Population Membrane Permeable-Phenotype (%): 8% and 10%
  Population Mitochondria Different-Phenotype (%): 8% and 1%
  Population Mitotic Cells (%): 19% and 11%
  Population Normal (%): 98%
  Population Pyknosed Nuclei (%): 12%
  Population Tubulin-Different-Phenotype (%): 2% and 9%
  Total Cell Count: 257 and 141
[5]
  Population Apoptotic (%): 94% and 100%
  Population Fragmented Nuclei (%): 12% and 15%
  Population Healthy Nuclei (%): 79%
  Population Hoechst High Intensity Objects (%): 1%
  Population Membrane Permeable-Phenotype (%): 5% and 9%
  Population Mitochondria Different-Phenotype (%): 2% and 1%
  Population Mitotic Cells (%): 5% and 0%
  Population Normal (%): 98%
  Population Pyknosed Nuclei (%): 8% and 4%
  Population Tubulin-Different-Phenotype (%): 4% and 5%
  Total Cell Count: 459 and 218
[6]
  Population Apoptotic (%): 81% and 96%
  Population Fragmented Nuclei (%): 22% and 15%
  Population Healthy Nuclei (%): 62% and 71%
  Population Hoechst High Intensity Objects (%): 2% and 1%
  Population Membrane Permeable-Phenotype (%): 11% and 4%
  Population Mitochondria Different-Phenotype (%): 4%
  Population Normal (%): 97% and 98%
  Population Pyknosed Nuclei (%): 14% and 12%
  Population Tubulin-Different-Phenotype (%): 5% and 2%
  Total Cell Count: 305 and 206
